Experimental data collected from several papers.
Each line is one published result; the experiments were not run side by side.
Target: Casein kinase I isoform alpha-like (CSNK1A1L, Homo sapiens, UniProt Q8N752)
One construct used (Q8N752 1-337): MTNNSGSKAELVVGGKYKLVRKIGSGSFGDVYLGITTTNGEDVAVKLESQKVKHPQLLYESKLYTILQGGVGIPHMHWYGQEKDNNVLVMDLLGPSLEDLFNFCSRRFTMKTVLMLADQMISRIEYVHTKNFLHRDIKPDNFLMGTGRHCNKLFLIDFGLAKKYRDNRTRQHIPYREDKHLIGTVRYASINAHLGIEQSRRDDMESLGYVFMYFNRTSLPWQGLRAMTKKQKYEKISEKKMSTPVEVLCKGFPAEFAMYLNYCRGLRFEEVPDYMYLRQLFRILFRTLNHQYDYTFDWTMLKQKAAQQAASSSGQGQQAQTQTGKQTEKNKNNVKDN

For `C=CC(=O)N1CCC(C(=O)NCC(=O)N2CCN(c3nc(-c4cnc(N)nc4C(F)F)nc(N4CCOCC4)n3)CC2)CC1`, the remaining binding was 100% (binding; competition with immobilised ligand; 1 µM).
For `COc1cnc(Nc2cccc(S(N)(=O)=O)c2)nc1N1CCN(c2ccccc2)CC1`, the remaining binding was 96% (binding; competition with immobilised ligand; 1 µM).
For `CN(C(=O)c1ccccc1)c1cc(N(C)c2ccc3c(c2)CCc2ccc(C(=O)NCCN4CCOCC4)cc2C3=O)ccc1F`, the remaining binding was 100% (cell-free assay; competition with immobilised ligand; 1 µM).
With `O=C(NCCCN1CCOCC1)c1ccc(Nc2ncc(Cl)c(-c3ccc(Cl)s3)n2)cc1` the remaining binding was 100% (binding; competition with immobilised ligand; 1 µM).
`O=C(Nc1c[nH]nc1C(=O)NC1CCNCC1)c1cc(F)cc(F)c1` has a remaining binding of 84% (binding; competition with immobilised ligand; 1 µM).
`O=C(NCCCN1CCOCC1)c1ccc(Nc2nccc(-c3cc4ccccc4s3)n2)cc1` gave a remaining binding of 91% (binding; competition with immobilised ligand; 1 µM).
For `CNC(=O)Nc1ccc2c(c1)CC[C@@]21OC(=O)N(CC(=O)N(Cc2ccc(F)cc2)[C@@H](C)C(F)(F)F)C1=O`, the remaining binding was 88% (cell-free assay; competition with immobilised ligand; 1 µM).
The remaining binding of `Nc1ncc2c(n1)-c1c([nH]c3ccc(C#CC4CC4)cc13)CCCC2` is reported as 99% (binding; competition with immobilised ligand; 1 µM).
For `CCCOc1ccc([C@@H]2[C@@H](C(=O)O)[C@H](c3ccc4c(c3)OCO4)CN2CC(=O)Nc2c(CC)cccc2CC)cc1`, the remaining binding was 94% (cell-free assay; competition with immobilised ligand; 1 µM).
For `N[C@@H]1CCN(c2nccc(-c3cnn4ncccc34)n2)C1`, the remaining binding was 100% (binding; 1 µM).
`CN(C)C(=O)Cn1cc(-c2nc([C@@](C)(c3ccc(-c4cnc(N)nc4)cc3)C3CC3)no2)cn1` gave a remaining binding of 100% (cell-free assay; competition with immobilised ligand; 1 µM).
`c1cnn2ncc(-c3ccnc(N4CCC45COC5)n3)c2c1` has a remaining binding of 68% (binding; 1 µM).
`Cc1cnc(Nc2ccc(C(=O)N3CCC(N4CCCC4)CC3)cc2)nc1-c1cc2ccccc2s1` gave a remaining binding of 100% (binding; competition with immobilised ligand; 1 µM).
`CN(C)c1ncc(F)c(-c2cnn3ncccc23)n1` has a remaining binding of 100% (binding; 1 µM).
For `COc1ncc2cc3ccccc3nc2c1C#N`, the remaining binding was 100% (cell-free assay; competition with immobilised ligand; 5 µM).
The remaining binding of `CN(C)c1nccc(-c2cnn3ncccc23)n1` is reported as 98% (binding; 1 µM).
`C[C@H](c1ccnc(Nc2nc3ccc(-c4cc(N(C)C)ncn4)cc3[nH]2)c1)N1CCN(C(=O)CC(F)(F)F)CC1` has a remaining binding of 94% (cell-free assay; competition with immobilised ligand; 0.1 µM).
With `COc1ccnn2ncc(-c3ccnc(N(C)C)n3)c12` the remaining binding was 91% (binding; 1 µM).
The remaining binding of `CNCc1ccccc1-c1csc([C@@H](C)Nc2nc(C)nc3cc(OC)c(OC)cc23)c1` is reported as 100% (cell-free assay; competition with immobilised ligand; 1 µM).
With `C[C@H]1CCN(c2nccc(-c3cnn4ncccc34)n2)C1` the remaining binding was 100% (binding; 1 µM).
For `c1cncc(-c2cccc(Nc3nccc(NC4CCCCC4)n3)c2)c1`, the remaining binding was 92% (binding; competition with immobilised ligand; 10 µM).
